These results are taken from ChEMBL document CHEMBL1130297, “Synthesis of 5,6-dihydro-4-hydroxy-2-pyrones as HIV-1 protease inhibitors: the profound effect of polarity on antiviral activity” (J Med Chem, 1997).

Data set [1] concerns the target Human immunodeficiency virus type 1 protease (Human immunodeficiency virus 1, UniProt Q72874). In words: In vitro inhibition activity against HIV-1 protease. The procedure, abridged: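 HIV-1 protease inhibition read by HPLC assay at pH 6.2, modified from an earlier method. Buffer: 1.0 mM dithiothreitol, 80 mM MES, 160 mM NaCl, 1.0 mM EDTA, 0.1% polyethylene glycol (MW 8000). Final protease concentration 1.5 nM. IC50 values reported.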

Data set [2] is described as follows: Cytotoxicity in CEM cells in the absence of virus. It counts as cell-based. The settings on record: human, CEM (CCRF-CEM) cells; read-out: TC50 (the source's name). The procedure, abridged:
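Toxicity read in uninfected CEM cells (no virus present), run alongside the cellular antiviral protocol. Reported as TC50.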

The next data set relates to CCRF-CEM. The experiment in a line: Antiviral activity in HIV infected CEM cells. It is filed as functional, cell-based. The conditions noted are these: Homo sapiens. The procedure, abridged:
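Cytopathic-effect protection assay in HIV-infected CEM cells by a standard protocol. EC50 taken as the concentration at which 50% of cells are protected from cytopathic effects.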

As usually defined, the IC50 is the concentration at which inhibition is half-maximal. A higher IC50 goes with weaker potency. A word on the EC50: it is the concentration that produces a half-maximal response. `Cc1ccc(C(C)(C)C)c(SC2=C(O)OC(CCc3ccccc3)(c3ccc(OCCO)cc3)CC2=O)c1` (stereo not drawn) came in with an IC50 in data set [1] of 0.012 µM. Further, the CC50 in data set [2] amounted to 23 µM. In the data set on CCRF-CEM, this compound had an EC50 of 9.4 µM.
With `Cc1cc(SC2=C(O)OC(CCc3ccc(O)cc3)(c3ccccc3)CC2=O)c(C(C)(C)C)cc1CO` (stereo not drawn), in data set [1], the midpoint of inhibition, the IC50, lay at 0.0017 µM. For the same compound, in data set [2], the CC50 is over 100 µM. This compound yielded an EC50 in the data set on CCRF-CEM of 4.7 µM.
With `Cc1cc(SC2=C(O)OC(CCc3ccc(N)cc3)(C3CCCCC3)CC2=O)c(C(C)(C)C)cc1CO` (stereo not drawn), inhibition in data set [1] was half-maximal at 0.0032 µM (IC50). Also, the CC50 in data set [2] worked out at 80 µM. Moreover, in the data set with CCRF-CEM, the EC50 amounted to 1.4 µM.
For `Cc1ccc(C(C)(C)C)c(SC2=C(O)OC(CCc3ccc(O)cc3)(c3ccccc3)CC2=O)c1` (stereo not drawn) the same measures were 0.011 µM, 69 µM and over 69 µM.
For `COc1ccc(C2(CCc3ccc(O)cc3)CC(=O)C(Sc3cc(C)c(CO)cc3C(C)(C)C)=C(O)O2)cc1` (stereo not drawn), in data set [2], the CC50 is over 100 µM. The same compound gave an EC50 in the data set with CCRF-CEM of 2 µM.
Compound `Cc1cc(SC2=C(O)OC(CCc3ccc(O)cc3)(c3ccc(O)cc3)CC2=O)c(C(C)(C)C)cc1CO` (stereo not drawn) had an IC50 in data set [1] of 0.12 µM. In data set [2], the CC50 is 21 µM. Besides, the concentration for a half-maximal effect (EC50) with CCRF-CEM was over 21 µM.
`COCc1cc(C(C)(C)C)c(SC2=C(O)OC(CCc3ccccc3)(c3ccc(OCCO)cc3)CC2=O)cc1C` (stereo not drawn) displayed a half-inhibitory concentration (IC50) in data set [1] of 0.0045 µM. Also, the CC50 in data set [2] was 18 µM. The EC50 in the data set with CCRF-CEM is over 18 µM.
On to `Cc1cc(SC2=C(O)OC(C)(CCc3ccc(O)cc3)CC2=O)c(C(C)(C)C)cc1CO` (stereo not drawn), for which the IC50 in data set [1] came to 0.0043 µM. In addition, the CC50 in data set [2] is over 100 µM. In the data set on CCRF-CEM, the 50% effective concentration (EC50) worked out at 2.5 µM.
The compound `Cc1cc(SC2=C(O)OC(CCc3cccc(N)c3)(c3ccccc3)CC2=O)c(C(C)(C)C)cc1CO` (stereo not drawn) yielded an IC50 in data set [1] of 0.004 µM. Further, in data set [2], the CC50 was 23 µM. In the data set with CCRF-CEM, this compound yielded a 50% effective concentration (EC50) of 3.1 µM.
`Cc1cc(SC2=C(O)OC(CCc3ccccc3)(c3ccc(OCCO)cc3)CC2=O)c(C(C)(C)C)cc1O` (stereo not drawn) yielded an IC50 in data set [1] of 0.0037 µM. Also, the CC50 in data set [2] amounted to 27 µM. In addition, the EC50 in the data set with CCRF-CEM was 4.2 µM.
For `Cc1ccc(C(C)(C)C)c(SC2=C(O)OC(CCc3ccc(N)cc3)(c3ccccc3)CC2=O)c1` (stereo not drawn), the IC50 in data set [1] amounted to 0.024 µM. Besides, the CC50 in data set [2] turned out to be 54 µM. Besides, the EC50 in the data set on CCRF-CEM was over 54 µM.
For `Cc1cc(SC2=C(O)OC(CCc3cccc(O)c3)(c3ccccc3)CC2=O)c(C(C)(C)C)cc1CO` (stereo not drawn), the IC50 in data set [1] was 0.0025 µM. For the same compound, in data set [2], the CC50 is over 100 µM. In addition, the midpoint of the response with CCRF-CEM, the EC50, lay at 6.1 µM.
For `Cc1cc(SC2=C(O)OC(CCc3ccc(N)cc3)(c3ccccc3)CC2=O)c(C(C)(C)C)cc1CO` (stereo not drawn), the IC50 in data set [1] stood at 0.0031 µM. The CC50 in data set [2] amounted to 94 µM. For the same compound, the EC50 with CCRF-CEM was 3.7 µM.
For `Cc1cc(SC2=C(O)OC(CCc3ccc(O)cc3)(C(C)C)CC2=O)c(C(C)(C)C)cc1CO` (stereo not drawn) the same measures were 0.0036 µM, over 100 µM and 0.6 µM.
Take `Cc1ccc(C(C)(C)C)c(SC2=C(O)OC(CCc3ccccc3)(c3ccc(O)cc3)CC2=O)c1` (stereo not drawn): in data set [1], the midpoint of inhibition, the IC50, lay at 0.04 µM. In addition, the CC50 in data set [2] was 23 µM. In addition, the EC50 in the data set with CCRF-CEM is over 23 µM.
As for `Cc1cc(SC2=C(O)OC(CCc3ccccc3)(c3ccccc3)CC2=O)c(C(C)(C)C)cc1CO` (stereo not drawn), it took 0.0066 µM to reach half-maximal inhibition in data set [1] (IC50). Besides, in data set [2], the CC50 was 66 µM. Further, in the data set with CCRF-CEM, a half-maximal response (EC50) required 2.5 µM.
Regarding `COc1cc(C(C)(C)C)c(SC2=C(O)OC(CCc3ccccc3)(c3ccccc3)CC2=O)cc1C` (stereo not drawn), in data set [1], half-maximal inhibition (IC50) was put at 0.015 µM. Moreover, in data set [2], the CC50 was 33 µM. In the data set with CCRF-CEM, this compound showed an EC50 of over 33 µM.
In the case of `Cc1ccc(C(C)(C)C)c(SC2=C(O)OC(CCc3ccccc3)(c3ccc(N)cc3)CC2=O)c1` (stereo not drawn), half-maximal inhibition in data set [1] (IC50) required 0.032 µM. The CC50 in data set [2] is 67 µM. In the data set on CCRF-CEM, this compound gave an EC50 of over 67 µM.
On the same counts, the results for `Cc1cc(SC2=C(O)OC(CCc3ccc(O)cc3)(C3CCCCC3)CC2=O)c(C(C)(C)C)cc1CO` (stereo not drawn) are 0.0041 µM, 75 µM and 0.5 µM.
The compound `Cc1cc(SC2=C(O)OC(CCc3ccccc3)(c3ccc(OCCO)cc3)CC2=O)c(C(C)(C)C)cc1OCCO` (stereo not drawn) yielded an IC50 in data set [1] of 0.0064 µM. Moreover, in data set [2], the CC50 is 25 µM. The compound also displayed an EC50 in the data set with CCRF-CEM of 1.8 µM.
Turning to `Cc1cc(SC2=C(O)OC(CCc3ccccc3)(c3ccccc3)CC2=O)c(C(C)(C)C)cc1OCCO` (stereo not drawn), half-maximal inhibition in data set [1] (IC50) required 0.0068 µM. For the same compound, the CC50 in data set [2] was found to be 20 µM. Also, in the data set with CCRF-CEM, the EC50 is over 20 µM.
For the compound `Cc1cc(SC2=C(O)OC(CCc3ccccc3)(c3ccc(OCCO)cc3)CC2=O)c(C(C)(C)C)cc1CO` (stereo not drawn), the IC50 in data set [1] was 0.0014 µM. For the same compound, in data set [2], the CC50 turned out to be 67 µM. The response in the data set on CCRF-CEM was half-maximal at 4.2 µM (EC50).
For the compound `Cc1cc(SC2=C(O)OC(CCc3ccccc3)(c3ccccc3)CC2=O)c(C(C)(C)C)cc1O` (stereo not drawn), in data set [1], the IC50 stood at 0.033 µM. For the same compound, in data set [2], the CC50 was determined as 23 µM. This compound had an EC50 with CCRF-CEM of over 23 µM.
For the compound `Cc1ccc(C(C)(C)C)c(SC2=C(O)OC(CCc3ccccc3)(c3ccccc3)CC2=O)c1` (stereo not drawn), the CC50 in data set [2] was found to be 55 µM. In the data set on CCRF-CEM, this compound displayed an EC50 of over 55 µM.
On to `Cc1cc(SC2=C(O)OC(CCc3ccc(N)cc3)(C(C)C)CC2=O)c(C(C)(C)C)cc1CO` (stereo not drawn), for which the IC50 in data set [1] was determined as 0.0027 µM. In addition, the CC50 in data set [2] was over 100 µM. Also, a half-maximal effect with CCRF-CEM (EC50) was put at 0.5 µM.
